Results taken from ChEMBL document CHEMBL2010643 (Bioorg Med Chem Lett, 2012).
Active and inactive are the calls of the source. The rule behind the calls is not given here.

What was measured:
[1] = target: Leucine-rich repeat serine/threonine-protein kinase 2 (Homo sapiens, UniProt Q5S007); test: Inhibition of wild type LRRK2 phosphorylation at Ser935 in human lymphoblastoid cells at 0.03 to 3 uM after 90 mins by Western blot analysis; format: cell-based
[2] = Half life in Swiss albino mouse at 1 mg/kg, iv; format: ADME, organism-based; parameters: dose 1 mg/kg, route intravenous; details: in vivo
Outline: (§1)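 Male Swiss Albino mice were given a single dose, either intravenous at 1 mg/kg or oral at 10 mg/kg. AUClast was measured in plasma and in brain. Half-life, plasma clearance, volume of distribution and oral bioavailability were derived from the plasma data.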

[3] = system: Mus musculus; test: Inhibition of LRRK2 phosphorylation at Ser910 in C57BL/6 mouse kidney at 50 mg/kg, po administered for 8 hrs followed by 2 hrs dosing; format: functional, organism-based; parameters: dose 50 mg/kg
Outline: (§2)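 Mice were dosed by oral gavage at 10 or 50 mg/kg. Brain, spleen and kidney were collected. Endogenous LRRK2 was resolved by SDS–PAGE and blotted with phospho-specific antibodies to Ser910 and Ser935 and with an antibody to total LRRK2.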

[4] = target: Angiopoietin-1 receptor (Homo sapiens) (UniProt Q02763); test: Inhibition of TIE2 assessed as residual activity at 1 uM relative to control
[5] = target: Dual specificity protein kinase TTK (Homo sapiens) (UniProt P33981); test: Inhibition of TTK assessed as residual activity at 1 uM relative to control
Outline: (§3)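 Radioactivity-based enzymatic kinase assays run across a 124-kinase profiling panel (Dundee), reporting the remaining kinase activity relative to a control.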

[6] = target: Dual specificity protein kinase TTK (Homo sapiens) (UniProt P33981); test: Inhibition of TTK assessed as residual activity at 10 uM relative to control; outline: as §3
[7] = target: Protein-tyrosine kinase 6 (Homo sapiens) (UniProt Q13882); test: Inhibition of BRK assessed as residual activity at 1 uM relative to control
[8] = target: Receptor-interacting serine/threonine-protein kinase 2 (Homo sapiens) (UniProt O43353); test: Inhibition of RIPK2 assessed as residual activity at 1 uM relative to control
[9] = target: Dual specificity mitogen-activated protein kinase kinase 6 (Homo sapiens) (UniProt P52564); test: Inhibition of MKK6 assessed as residual activity at 10 uM relative to control
[10] = target: Calcium/calmodulin-dependent protein kinase kinase 2 (Homo sapiens) (UniProt Q96RR4); test: Inhibition of CAMKKb assessed as residual activity at 1 uM relative to control
Outline: (§4)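 Standard radioactivity-based enzymatic assays were run across a 124-kinase panel (Dundee profiling), with compound at 1 µM. Kinase activity was expressed relative to control.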

[11] = target: Serine/threonine-protein kinase 16 (Homo sapiens) (UniProt O75716); test: Inhibition of MPSK1 assessed as residual activity at 10 uM relative to control
[12] = target: Mitogen-activated protein kinase 12 (Homo sapiens) (UniProt P53778); test: Inhibition of p38gamma MAPK assessed as residual activity at 1 uM relative to control; outline: as §3
[13] = target: Eukaryotic elongation factor 2 kinase (Homo sapiens) (UniProt O00418); test: Inhibition of EF2K assessed as residual activity at 10 uM relative to control
[14] = target: Leucine-rich repeat serine/threonine-protein kinase 2 (Mus musculus) (UniProt Q5S006); test: Inhibition of wild type LRRK2 phosphorylation at Ser935 in mouse 3T3 cells after 90 mins by Western blot analysis; format: cell-based
Outline: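 Mouse Swiss 3T3 cells treated with DMSO or increasing inhibitor concentrations for 90 min. Endogenous LRRK2 in lysates immunoblotted with purified phospho-specific antibodies to Ser910 and Ser935 and with a total LRRK2 antibody. Blots done in duplicate, representative of at least two independent experiments.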

[15] = target: RAC-alpha serine/threonine-protein kinase (Homo sapiens) (UniProt P31749); test: Inhibition of PKBalpha assessed as residual activity at 1 uM relative to control
[16] = system: Mus musculus; test: Inhibition of LRRK2 phosphorylation at Ser910 in C57BL/6 mouse spleen at 10 mg/kg, po administered for 8 hrs followed by 2 hrs dosing; format: functional, organism-based; parameters: dose 10 mg/kg; outline: as §2
[17] = target: Inhibitor of nuclear factor kappa-B kinase subunit beta (Homo sapiens) (UniProt O14920); test: Inhibition of IKKbeta assessed as residual activity at 1 uM relative to control
[18] = target: Tyrosine-protein kinase CSK (Homo sapiens) (UniProt P41240); test: Inhibition of CSK assessed as residual activity at 1 uM relative to control; outline: as §4
[19] = target: Mitogen-activated protein kinase 14 (Homo sapiens) (UniProt Q16539); test: Inhibition of p38alpha MAPK assessed as residual activity at 1 uM relative to control; outline: as §3
[20] = Inhibition of PKA assessed as residual activity at 1 uM relative to control
[21] = system: Mus musculus; test: Inhibition of LRRK2 phosphorylation at Ser910 in C57BL/6 mouse spleen at 50 mg/kg, po administered for 8 hrs followed by 2 hrs dosing; format: functional, organism-based; parameters: dose 50 mg/kg; outline: as §2
[22] = target: MAP kinase-activated protein kinase 5 (Homo sapiens) (UniProt Q8IW41); test: Inhibition of PRAK assessed as residual activity at 10 uM relative to control
[23] = target: Glycogen synthase kinase-3 beta (Homo sapiens) (UniProt P49841); test: Inhibition of GSK3b assessed as residual activity at 1 uM relative to control; outline: as §4
[24] = target: Tau-tubulin kinase 1 (Homo sapiens) (UniProt Q5TCY1); test: Inhibition of TTBK1 assessed as residual activity at 10 uM relative to control; outline: as §3
[25] = target: Serine/threonine-protein kinase PAK 5 (Homo sapiens) (UniProt Q9P286); test: Inhibition of PAK5 assessed as residual activity at 1 uM relative to control
[26] = system: Mus musculus; test: Inhibition of LRRK2 phosphorylation at Ser935 in C57BL/6 mouse kidney at 50 mg/kg, po administered for 8 hrs followed by 2 hrs dosing; format: functional, organism-based; parameters: dose 50 mg/kg; outline: as §2
[27] = target: Serine/threonine-protein kinase 16 (Homo sapiens) (UniProt O75716); test: Inhibition of MPSK1 assessed as residual activity at 1 uM relative to control
[28] = target: Eukaryotic translation initiation factor 2-alpha kinase 3 (Homo sapiens) (UniProt Q9NZJ5); test: Inhibition of EIF2AK3 assessed as residual activity at 1 uM relative to control; outline: as §4
[29] = target: MAP kinase-interacting serine/threonine-protein kinase 2 (Homo sapiens) (UniProt Q9HBH9); test: Inhibition of MNK2 assessed as residual activity at 1 uM relative to control
[30] = system: Leucine-rich repeat serine/threonine-protein kinase 2 (Homo sapiens), Q5S007 [A2016T]; test: Inhibition of LRRK2 A2016T mutant phosphorylation at Ser910 expressed in HEK293 cells at 1 to 3 uM after 90 mins by immunoblot analysis; format: cell-based
[31] = target: Ephrin type-B receptor 1 (Homo sapiens) (UniProt P54762); test: Inhibition of EPH-B1 assessed as residual activity at 1 uM relative to control; outline: as §4
[32] = system: Brain; test: AUClast in Swiss albino mouse brain at 1 mg/kg, iv; format: ADME, organism-based; parameters: time 0 - last, dose 1 mg/kg, route intravenous; details: in vivo; outline: as §1
[33] = target: Serine/threonine-protein kinase TBK1 (Homo sapiens) (UniProt Q9UHD2); test: Inhibition of TBK1 assessed as residual activity at 10 uM relative to control

Sequence of Dual specificity protein kinase TTK (Homo sapiens) (P33981 whole entry): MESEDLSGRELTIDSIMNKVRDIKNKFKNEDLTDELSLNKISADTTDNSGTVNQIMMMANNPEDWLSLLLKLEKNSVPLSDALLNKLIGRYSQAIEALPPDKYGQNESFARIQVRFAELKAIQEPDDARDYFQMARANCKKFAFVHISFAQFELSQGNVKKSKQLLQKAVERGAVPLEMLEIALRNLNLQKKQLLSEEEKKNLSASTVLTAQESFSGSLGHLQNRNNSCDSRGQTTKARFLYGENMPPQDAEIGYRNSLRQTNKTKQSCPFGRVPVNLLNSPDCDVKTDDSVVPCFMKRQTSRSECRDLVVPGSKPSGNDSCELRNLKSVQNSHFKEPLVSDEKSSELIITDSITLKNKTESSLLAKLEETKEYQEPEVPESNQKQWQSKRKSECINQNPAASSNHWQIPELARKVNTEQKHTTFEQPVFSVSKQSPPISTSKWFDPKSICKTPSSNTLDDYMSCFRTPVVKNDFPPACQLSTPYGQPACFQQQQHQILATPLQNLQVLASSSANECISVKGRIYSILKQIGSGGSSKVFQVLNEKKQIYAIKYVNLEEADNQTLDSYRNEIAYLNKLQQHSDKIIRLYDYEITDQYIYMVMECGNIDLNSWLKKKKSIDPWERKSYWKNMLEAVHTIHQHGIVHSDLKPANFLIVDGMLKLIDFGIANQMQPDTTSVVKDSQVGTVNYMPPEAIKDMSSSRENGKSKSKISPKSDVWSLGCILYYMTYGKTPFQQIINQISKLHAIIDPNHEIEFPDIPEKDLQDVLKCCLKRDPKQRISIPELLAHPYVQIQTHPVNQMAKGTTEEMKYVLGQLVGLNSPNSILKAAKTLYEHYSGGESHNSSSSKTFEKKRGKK
Sequence of Serine/threonine-protein kinase 16 (Homo sapiens) (O75716 whole entry): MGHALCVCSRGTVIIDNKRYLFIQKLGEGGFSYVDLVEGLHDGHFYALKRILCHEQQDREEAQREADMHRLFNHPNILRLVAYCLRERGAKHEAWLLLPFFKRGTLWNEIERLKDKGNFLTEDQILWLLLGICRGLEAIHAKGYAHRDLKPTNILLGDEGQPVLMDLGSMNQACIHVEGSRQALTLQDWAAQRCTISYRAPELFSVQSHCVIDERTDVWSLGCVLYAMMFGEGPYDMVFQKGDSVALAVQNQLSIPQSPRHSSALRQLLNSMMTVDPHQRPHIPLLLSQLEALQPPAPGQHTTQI
Sequence of Leucine-rich repeat serine/threonine-protein kinase 2 (Q5S007 whole entry): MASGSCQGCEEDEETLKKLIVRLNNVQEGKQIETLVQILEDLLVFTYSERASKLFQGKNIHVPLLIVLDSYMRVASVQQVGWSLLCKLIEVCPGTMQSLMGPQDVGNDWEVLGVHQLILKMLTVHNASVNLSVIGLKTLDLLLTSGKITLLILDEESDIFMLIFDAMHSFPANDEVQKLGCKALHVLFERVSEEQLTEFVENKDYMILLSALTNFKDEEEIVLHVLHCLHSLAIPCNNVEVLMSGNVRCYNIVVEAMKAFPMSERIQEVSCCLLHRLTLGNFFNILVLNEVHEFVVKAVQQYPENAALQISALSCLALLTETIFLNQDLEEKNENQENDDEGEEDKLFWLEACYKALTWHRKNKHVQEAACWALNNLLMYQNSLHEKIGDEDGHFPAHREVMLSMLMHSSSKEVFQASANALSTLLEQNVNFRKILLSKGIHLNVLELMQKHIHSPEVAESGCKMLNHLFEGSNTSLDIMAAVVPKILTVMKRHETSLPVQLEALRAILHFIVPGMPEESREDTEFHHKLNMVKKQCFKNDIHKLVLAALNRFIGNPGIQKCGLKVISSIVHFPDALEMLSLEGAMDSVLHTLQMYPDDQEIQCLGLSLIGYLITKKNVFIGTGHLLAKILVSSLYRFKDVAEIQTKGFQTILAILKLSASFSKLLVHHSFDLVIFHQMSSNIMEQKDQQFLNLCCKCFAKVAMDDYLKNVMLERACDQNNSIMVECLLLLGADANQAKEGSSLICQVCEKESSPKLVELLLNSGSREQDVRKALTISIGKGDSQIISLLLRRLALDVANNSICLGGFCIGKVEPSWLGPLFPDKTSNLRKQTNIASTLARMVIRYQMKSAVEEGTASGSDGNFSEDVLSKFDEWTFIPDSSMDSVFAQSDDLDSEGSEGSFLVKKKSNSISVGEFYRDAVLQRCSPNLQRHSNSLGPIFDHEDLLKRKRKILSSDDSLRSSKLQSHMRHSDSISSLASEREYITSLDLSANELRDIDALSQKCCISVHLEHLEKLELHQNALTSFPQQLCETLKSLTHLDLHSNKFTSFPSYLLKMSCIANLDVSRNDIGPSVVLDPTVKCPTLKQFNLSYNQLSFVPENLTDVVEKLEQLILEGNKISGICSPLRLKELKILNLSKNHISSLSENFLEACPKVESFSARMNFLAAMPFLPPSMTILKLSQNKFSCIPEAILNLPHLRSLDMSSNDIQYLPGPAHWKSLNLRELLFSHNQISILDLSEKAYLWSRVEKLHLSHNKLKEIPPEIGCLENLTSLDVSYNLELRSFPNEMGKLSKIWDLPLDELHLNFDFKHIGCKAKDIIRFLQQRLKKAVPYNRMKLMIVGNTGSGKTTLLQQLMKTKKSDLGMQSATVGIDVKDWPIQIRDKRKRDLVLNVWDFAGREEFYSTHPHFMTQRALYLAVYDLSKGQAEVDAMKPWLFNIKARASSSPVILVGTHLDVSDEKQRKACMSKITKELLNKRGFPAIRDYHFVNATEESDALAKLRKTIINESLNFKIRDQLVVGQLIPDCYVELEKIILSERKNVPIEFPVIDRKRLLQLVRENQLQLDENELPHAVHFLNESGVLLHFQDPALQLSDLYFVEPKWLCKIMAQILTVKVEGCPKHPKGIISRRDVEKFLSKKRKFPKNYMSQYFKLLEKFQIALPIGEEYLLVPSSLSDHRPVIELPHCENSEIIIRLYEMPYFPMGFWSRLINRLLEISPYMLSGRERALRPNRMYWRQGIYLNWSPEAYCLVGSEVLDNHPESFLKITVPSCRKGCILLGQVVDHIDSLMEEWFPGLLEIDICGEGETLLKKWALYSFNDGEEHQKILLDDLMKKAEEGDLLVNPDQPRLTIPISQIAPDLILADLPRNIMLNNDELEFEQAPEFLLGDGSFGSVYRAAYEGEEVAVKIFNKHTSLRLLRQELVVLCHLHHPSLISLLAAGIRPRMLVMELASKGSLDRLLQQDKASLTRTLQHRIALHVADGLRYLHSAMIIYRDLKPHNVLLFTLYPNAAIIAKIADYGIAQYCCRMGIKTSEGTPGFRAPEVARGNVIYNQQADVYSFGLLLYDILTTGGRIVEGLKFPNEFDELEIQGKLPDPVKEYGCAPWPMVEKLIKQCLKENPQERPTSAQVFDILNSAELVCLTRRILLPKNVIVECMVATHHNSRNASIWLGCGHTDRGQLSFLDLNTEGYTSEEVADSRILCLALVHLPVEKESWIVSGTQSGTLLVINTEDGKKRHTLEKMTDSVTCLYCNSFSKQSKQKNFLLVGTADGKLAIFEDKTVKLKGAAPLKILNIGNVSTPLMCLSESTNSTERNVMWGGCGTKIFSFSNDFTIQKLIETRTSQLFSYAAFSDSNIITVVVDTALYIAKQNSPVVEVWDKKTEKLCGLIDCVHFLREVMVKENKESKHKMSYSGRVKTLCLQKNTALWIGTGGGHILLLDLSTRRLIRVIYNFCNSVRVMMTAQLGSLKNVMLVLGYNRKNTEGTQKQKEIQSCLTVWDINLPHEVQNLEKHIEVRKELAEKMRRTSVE
Sequence of Ephrin type-B receptor 1 (Homo sapiens) (P54762 whole entry): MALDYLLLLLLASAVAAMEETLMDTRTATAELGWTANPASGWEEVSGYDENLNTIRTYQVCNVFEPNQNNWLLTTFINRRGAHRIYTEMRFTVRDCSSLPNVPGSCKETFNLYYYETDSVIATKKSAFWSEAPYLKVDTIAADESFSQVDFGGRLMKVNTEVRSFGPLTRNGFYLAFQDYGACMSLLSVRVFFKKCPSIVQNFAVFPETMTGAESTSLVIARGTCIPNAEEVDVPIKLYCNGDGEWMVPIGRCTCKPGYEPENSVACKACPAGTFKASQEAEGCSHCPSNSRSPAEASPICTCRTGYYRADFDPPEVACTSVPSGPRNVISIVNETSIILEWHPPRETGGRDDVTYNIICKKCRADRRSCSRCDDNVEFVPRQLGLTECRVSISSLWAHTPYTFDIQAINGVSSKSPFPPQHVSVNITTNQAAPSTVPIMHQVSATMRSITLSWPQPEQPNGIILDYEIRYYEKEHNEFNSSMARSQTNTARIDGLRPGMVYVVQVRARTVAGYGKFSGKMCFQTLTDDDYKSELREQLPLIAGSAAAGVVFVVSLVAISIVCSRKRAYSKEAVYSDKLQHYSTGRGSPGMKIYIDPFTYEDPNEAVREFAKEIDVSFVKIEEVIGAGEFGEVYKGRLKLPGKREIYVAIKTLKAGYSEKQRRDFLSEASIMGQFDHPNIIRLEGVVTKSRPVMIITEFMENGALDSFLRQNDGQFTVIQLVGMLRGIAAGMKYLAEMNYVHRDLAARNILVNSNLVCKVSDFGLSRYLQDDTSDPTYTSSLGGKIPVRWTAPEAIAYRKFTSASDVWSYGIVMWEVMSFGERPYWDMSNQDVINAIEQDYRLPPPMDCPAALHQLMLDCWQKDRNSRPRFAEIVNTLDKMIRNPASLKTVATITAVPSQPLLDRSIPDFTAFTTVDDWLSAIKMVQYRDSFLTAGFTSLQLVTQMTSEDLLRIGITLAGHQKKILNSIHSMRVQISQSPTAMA
Sequence of Glycogen synthase kinase-3 beta (Homo sapiens) (P49841 whole entry, looked up): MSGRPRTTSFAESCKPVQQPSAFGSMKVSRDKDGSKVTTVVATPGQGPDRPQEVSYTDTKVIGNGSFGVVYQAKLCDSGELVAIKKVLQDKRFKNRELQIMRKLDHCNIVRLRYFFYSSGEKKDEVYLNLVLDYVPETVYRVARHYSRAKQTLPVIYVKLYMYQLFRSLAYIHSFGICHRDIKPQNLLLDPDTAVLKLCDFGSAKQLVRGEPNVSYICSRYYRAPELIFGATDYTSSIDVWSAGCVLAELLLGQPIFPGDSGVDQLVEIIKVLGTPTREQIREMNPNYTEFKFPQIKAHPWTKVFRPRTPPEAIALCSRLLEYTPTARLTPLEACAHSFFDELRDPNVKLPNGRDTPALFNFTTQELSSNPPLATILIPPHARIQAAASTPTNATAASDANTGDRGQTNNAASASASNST

Structure (SMILES): COc1cc(N2CCC(N3CCN(C)CC3)CC2)ccc1Nc1ncc(Cl)c(Nc2ccccc2S(=O)(=O)C(C)C)n1 [TAE-684]
- inhibition [1]: Active
- half-life [2]: 11.3 h
- inhibition [3]: Active
- Activity [4]: 18%
- Activity [5]: 73%
- Activity [6]: 47%
- Activity [7]: 5%
- Activity [8]: 94%
- Activity [9]: 75%
- Activity [10]: 9%
- Activity [11]: 96%
- Activity [12]: 102%
- Activity [13]: 94%
- inhibition [14]: Dose-dependent effect
- Activity [15]: 102%
- inhibition [16]: Active
- Activity [17]: 98%
- Activity [18]: 77%
- Activity [19]: 88%
- Activity [20]: 90%
- inhibition [21]: Active
- Activity [22]: 110%
- Activity [23]: 104%
- Activity [24]: 101%
- Activity [25]: 66%
- inhibition [26]: Active
- Activity [27]: 102%
- Activity [28]: 101%
- Activity [29]: 101%
- inhibition [30]: Active
- Activity [31]: 50%
- AUClast [32]: 1318 ng·h/mL
- Activity [33]: 71%
